Laboratory results: ChEMBL document CHEMBL2401700, “Discovery of TD-8954, a clinical stage 5-HT(4) receptor agonist with gastrointestinal prokinetic properties” (Bioorg Med Chem Lett, 2013)

Assays:
[1] = Half life in rat liver micrososmes; format: ADME, Microsome; settings: liver microsomes
[2] = molecular target: T1, 5-hydroxytryptamine receptor 3A (Homo sapiens, UniProt P46098); assay: Binding affinity to human recombinant 5HT3 receptor
T1 sequence (P46098 whole entry): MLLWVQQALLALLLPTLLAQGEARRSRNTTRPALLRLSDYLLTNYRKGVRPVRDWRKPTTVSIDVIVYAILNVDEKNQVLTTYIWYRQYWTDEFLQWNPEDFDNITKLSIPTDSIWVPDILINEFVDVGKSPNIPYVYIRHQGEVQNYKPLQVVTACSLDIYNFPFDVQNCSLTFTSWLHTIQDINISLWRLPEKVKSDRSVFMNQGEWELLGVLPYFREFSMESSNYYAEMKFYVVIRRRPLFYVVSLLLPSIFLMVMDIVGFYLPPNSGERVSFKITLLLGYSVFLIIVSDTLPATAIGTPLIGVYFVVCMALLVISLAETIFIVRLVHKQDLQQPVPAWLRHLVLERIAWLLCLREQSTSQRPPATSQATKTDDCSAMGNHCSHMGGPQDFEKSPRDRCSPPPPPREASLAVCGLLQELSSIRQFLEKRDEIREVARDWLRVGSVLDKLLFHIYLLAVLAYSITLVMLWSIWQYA

[3] = Permeability across human Caco2 cells; format: ADME, cell-based; settings: Caco-2, read-out: Kp
[4] = molecular target: T2, 5-hydroxytryptamine receptor 4 (Homo sapiens, UniProt Q13639); assay: Agonist activity at human recombinant 5HT4 receptor assessed as cAMP accumulation relative to 5-HT; format: functional
T2 sequence (Q13639 whole entry): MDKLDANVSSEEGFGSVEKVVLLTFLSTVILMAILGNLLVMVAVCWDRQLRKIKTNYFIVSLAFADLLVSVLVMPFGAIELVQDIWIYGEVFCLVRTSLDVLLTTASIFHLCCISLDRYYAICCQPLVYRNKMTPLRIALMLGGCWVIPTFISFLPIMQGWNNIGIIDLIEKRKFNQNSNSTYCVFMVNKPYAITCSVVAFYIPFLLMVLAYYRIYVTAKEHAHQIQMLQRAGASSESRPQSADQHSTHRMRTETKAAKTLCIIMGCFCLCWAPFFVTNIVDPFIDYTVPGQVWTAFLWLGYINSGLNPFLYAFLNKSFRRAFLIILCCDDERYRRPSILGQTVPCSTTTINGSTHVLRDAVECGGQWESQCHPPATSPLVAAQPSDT
In short: (§1)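 cAMP accumulation in cells expressing human recombinant 5-HT4 receptor, reported as pEC50 with intrinsic activity as % of the maximum response achieved by 5-HT.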

[5] = molecular target: T2, 5-hydroxytryptamine receptor 4; assay: Agonist activity at human recombinant 5HT4 receptor assessed as cAMP accumulation; format: functional; in short: as §1
[6] = molecular target: T2, 5-hydroxytryptamine receptor 4; assay: Binding affinity to human recombinant 5HT4 receptor
hERG (KCNH2) = hERG (KCNH2) (Homo sapiens, UniProt Q12809); assay: Inhibition of human ERG channel at 3 uM
hERG (KCNH2), sequence (Q12809 whole entry): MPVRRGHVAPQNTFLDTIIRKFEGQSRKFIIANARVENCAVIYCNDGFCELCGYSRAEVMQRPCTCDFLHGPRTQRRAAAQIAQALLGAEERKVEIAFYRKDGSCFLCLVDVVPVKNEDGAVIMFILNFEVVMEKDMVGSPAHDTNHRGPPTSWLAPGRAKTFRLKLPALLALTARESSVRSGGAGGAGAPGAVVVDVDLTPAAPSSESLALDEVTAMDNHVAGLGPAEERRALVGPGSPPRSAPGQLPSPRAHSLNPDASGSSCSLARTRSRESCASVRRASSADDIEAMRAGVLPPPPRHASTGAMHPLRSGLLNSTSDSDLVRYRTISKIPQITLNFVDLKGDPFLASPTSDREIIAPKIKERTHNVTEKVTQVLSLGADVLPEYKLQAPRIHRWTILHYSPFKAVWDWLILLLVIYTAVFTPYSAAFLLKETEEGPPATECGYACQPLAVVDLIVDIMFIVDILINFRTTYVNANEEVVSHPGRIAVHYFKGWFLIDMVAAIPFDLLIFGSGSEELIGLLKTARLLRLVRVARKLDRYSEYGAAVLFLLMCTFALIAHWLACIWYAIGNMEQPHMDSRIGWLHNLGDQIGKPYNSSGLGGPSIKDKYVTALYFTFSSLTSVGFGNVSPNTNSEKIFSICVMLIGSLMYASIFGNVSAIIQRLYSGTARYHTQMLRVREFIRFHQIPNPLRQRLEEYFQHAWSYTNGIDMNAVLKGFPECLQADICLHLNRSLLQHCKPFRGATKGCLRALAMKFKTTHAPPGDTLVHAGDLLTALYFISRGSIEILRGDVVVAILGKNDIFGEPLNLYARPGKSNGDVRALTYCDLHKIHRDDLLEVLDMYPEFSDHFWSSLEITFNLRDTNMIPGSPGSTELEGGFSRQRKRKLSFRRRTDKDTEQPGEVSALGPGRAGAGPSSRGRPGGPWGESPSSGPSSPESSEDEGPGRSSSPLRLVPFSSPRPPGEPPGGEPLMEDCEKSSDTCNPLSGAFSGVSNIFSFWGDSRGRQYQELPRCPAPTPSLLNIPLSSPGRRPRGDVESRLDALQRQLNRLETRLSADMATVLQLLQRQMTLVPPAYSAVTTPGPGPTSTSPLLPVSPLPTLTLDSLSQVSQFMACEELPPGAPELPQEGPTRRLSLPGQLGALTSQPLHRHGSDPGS

Rattus norvegicus = assay: Agonist activity at 5HT4 receptor in ID dosed rat assessed as dose required to cause esophageal relaxation of 0.1 mm; format: functional
In short: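 Anesthetized rats dosed intraduodenally over about 0.01–10 mg/kg. Esophageal relaxation was tracked by digital sonomicrometry as the change in inter-crystal distance (mm), n = 4–6. An ED50 was derived from the dose–response, and the dose giving a 0.1 mm relaxation response was calculated.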

[7] = molecular target: T3, 5-hydroxytryptamine receptor 7 (Homo sapiens, UniProt P34969); assay: Binding affinity to human serotonin 5-HT7 receptor
T3 sequence (P34969 whole entry): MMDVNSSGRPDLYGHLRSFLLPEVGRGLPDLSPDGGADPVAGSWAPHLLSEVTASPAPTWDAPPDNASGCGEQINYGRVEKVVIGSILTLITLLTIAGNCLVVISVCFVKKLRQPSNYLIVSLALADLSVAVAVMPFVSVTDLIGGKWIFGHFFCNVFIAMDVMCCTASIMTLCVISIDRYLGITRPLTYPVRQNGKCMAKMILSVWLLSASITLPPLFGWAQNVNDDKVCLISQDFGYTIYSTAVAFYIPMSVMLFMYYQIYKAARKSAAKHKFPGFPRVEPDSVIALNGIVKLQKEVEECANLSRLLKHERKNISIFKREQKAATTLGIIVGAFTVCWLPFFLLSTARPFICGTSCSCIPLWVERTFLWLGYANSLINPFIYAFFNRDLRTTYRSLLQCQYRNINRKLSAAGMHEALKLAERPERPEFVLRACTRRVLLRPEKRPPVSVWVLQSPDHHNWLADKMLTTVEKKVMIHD

[8] = molecular target: T4, 5-hydroxytryptamine receptor 1A (Homo sapiens, UniProt P08908); assay: Binding affinity to human serotonin 5-HT1A receptor
T4 sequence (P08908 whole entry): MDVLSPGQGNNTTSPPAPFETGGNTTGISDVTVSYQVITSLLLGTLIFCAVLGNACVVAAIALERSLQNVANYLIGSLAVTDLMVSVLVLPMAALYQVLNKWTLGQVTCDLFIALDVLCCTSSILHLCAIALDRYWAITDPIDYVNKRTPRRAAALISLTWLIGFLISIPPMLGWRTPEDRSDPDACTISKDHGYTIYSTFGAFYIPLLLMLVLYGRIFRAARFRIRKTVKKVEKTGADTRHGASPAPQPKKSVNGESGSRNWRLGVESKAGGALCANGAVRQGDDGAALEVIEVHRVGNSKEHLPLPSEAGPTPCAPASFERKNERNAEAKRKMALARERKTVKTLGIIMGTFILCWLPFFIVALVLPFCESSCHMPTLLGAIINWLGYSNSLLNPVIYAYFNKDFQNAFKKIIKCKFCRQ

[9] = molecular target: T1, 5-hydroxytryptamine receptor 3A; assay: Binding affinity to serotonin 5-HT3 receptor (unknown origin)
[10] = Cardiotoxicity in dog coronary artery assessed as coronary artery constriction; format: toxicity, tissue-based, Canis lupus familiaris
[11] = molecular target: T3, 5-hydroxytryptamine receptor 7; assay: Binding affinity to serotonin 5-HT7 receptor (unknown origin)
[12] = molecular target: 5-hydroxytryptamine receptor 2B (Homo sapiens, UniProt P41595); assay: Binding affinity to serotonin 5-HT2B receptor (unknown origin)
5-hydroxytryptamine receptor 2B, sequence (P41595 whole entry): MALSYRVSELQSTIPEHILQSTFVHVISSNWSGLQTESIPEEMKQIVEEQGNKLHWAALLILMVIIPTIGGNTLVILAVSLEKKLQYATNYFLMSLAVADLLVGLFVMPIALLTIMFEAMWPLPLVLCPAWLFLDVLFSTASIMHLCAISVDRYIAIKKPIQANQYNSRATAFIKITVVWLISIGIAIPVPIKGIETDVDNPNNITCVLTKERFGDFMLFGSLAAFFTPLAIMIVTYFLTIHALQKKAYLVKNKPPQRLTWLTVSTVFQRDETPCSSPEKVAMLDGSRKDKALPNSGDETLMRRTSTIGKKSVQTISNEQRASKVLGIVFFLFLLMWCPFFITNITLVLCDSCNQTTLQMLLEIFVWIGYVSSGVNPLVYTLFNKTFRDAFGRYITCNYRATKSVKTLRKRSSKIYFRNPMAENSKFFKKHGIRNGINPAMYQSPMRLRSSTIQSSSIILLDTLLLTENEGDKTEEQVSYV

[13] = molecular target: 5-hydroxytryptamine receptor 2A (Homo sapiens, UniProt P28223); assay: Binding affinity to serotonin 5-HT2A receptor (unknown origin)
5-hydroxytryptamine receptor 2A, sequence (P28223 whole entry): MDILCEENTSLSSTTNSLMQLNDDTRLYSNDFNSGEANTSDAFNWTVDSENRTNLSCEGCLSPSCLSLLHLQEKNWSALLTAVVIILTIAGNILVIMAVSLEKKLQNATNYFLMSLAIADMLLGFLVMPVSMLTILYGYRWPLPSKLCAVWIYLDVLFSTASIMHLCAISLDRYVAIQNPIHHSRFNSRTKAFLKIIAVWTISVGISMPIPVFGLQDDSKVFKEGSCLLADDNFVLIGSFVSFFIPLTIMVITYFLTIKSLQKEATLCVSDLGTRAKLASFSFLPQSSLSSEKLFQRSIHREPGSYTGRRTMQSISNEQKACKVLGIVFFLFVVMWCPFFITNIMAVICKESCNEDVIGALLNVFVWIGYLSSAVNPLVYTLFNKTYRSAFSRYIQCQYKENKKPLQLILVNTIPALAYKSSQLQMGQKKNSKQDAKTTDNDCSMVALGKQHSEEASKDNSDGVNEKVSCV

[14] = molecular target: T5, 5-hydroxytryptamine receptor 2C (Homo sapiens, UniProt P28335); assay: Binding affinity to serotonin 5-HT2C receptor (unknown origin)
T5 sequence (P28335 whole entry): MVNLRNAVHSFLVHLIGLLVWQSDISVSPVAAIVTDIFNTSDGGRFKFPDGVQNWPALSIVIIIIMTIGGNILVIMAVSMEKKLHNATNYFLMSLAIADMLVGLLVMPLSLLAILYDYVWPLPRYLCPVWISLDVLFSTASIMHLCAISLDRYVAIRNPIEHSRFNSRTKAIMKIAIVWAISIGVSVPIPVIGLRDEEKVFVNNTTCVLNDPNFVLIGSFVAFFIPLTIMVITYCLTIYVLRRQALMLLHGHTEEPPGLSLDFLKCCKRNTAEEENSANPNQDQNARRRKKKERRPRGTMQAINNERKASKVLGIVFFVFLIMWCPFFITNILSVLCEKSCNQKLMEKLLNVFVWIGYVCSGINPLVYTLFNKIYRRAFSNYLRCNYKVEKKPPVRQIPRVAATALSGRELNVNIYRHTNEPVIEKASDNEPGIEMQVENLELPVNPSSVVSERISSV

[15] = molecular target: 5-hydroxytryptamine receptor 1D (Homo sapiens, UniProt P28221); assay: Binding affinity to serotonin 5-HT1D receptor (unknown origin)
5-hydroxytryptamine receptor 1D, sequence (P28221 whole entry): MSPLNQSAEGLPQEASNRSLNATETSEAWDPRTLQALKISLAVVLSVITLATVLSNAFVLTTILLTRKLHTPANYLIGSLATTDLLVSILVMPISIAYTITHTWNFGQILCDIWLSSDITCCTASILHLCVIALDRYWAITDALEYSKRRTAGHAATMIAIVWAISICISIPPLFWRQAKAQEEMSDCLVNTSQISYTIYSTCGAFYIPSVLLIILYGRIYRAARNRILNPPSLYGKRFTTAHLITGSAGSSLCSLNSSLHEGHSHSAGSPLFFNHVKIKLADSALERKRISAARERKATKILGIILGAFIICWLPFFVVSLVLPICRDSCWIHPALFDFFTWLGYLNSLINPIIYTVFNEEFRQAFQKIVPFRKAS

Row | Structure (SMILES) | half-life [1] [h] | Ki [2] [nM] | Papp [3] [×10⁻⁶ cm/s] | Intrinsic activity [4] [%] | EC50 [5] [nM] | Ki [6] [nM] | also measured
1 | CS(=O)(=O)N1CCN(CC(O)CN2CCC(CNC(=O)c3cccc4[nH]c(C5CC5)nc34)CC2)CC1 (stereo not given) | > 1.5 | 50100 | 2.1 | 64 | 0.631 | 0.501 | 
2 | COC(=O)N(C)CC(O)CN1CCC(CNC(=O)c2cccc3nc(C(C)C)[nH]c23)CC1 (stereo not given) | 1.32 | 50100 | 2 |  | 2 | 3.98 | 
3 | COC(=O)N1CCN(CCN2CCC(CNC(=O)c3cccc4[nH]c(C(C)C)nc34)CC2)CC1 | > 1.5 | 79400 | 9 | 72 | 1.58 | 1.58 | 
4 | CS(=O)(=O)N1CCN(CC(O)CN2[C@@H]3CC[C@H]2C[C@@H](NC(=O)c2cccc4[nH]cnc24)C3)CC1 (stereo not given in full) |  |  |  | 54 |  |  | 
5 | CC(C)c1nc2c(C(=O)NCC3CCN(CC(O)CN4CCN(S(C)(=O)=O)CC4)CC3)cccc2[nH]1 (stereo not given) | > 1.5 | 79400 | 0.2 | 61 | 0.631 | 0.501 | inhibition at 3 µM (hERG (KCNH2)): 5%
6 | COc1cc(N)c(Cl)cc1C(=O)NC1CCN(CCCOc2ccc(F)cc2)CC1OC (racemic) [CISAPRIDE] | 0.783 | 2000 |  | 71 |  |  | Activity (Rattus norvegicus): 2.66 mg/kg; Ki [7]: 1000 nM; Ki [8]: 794 nM; Ki [9]: 2000 nM
7 | CS(=O)(=O)N1CCN(CC(O)CN2CCC(CNC(=O)c3cccc4[nH]c(-c5ccccc5)nc34)CC2)CC1 (stereo not given) |  | 15800 |  | 41 | 1.58 | 1.26 | 
8 | CS(=O)(=O)N1CCN(CC(O)CN2[C@@H]3CC[C@H]2C[C@@H](NC(=O)c2cccc4nc[nH]c24)C3)CC1 (stereo not given in full) |  | 20000 |  |  | 251 | 316 | 
9 | CC(=O)N(C)CC(O)CN1CCC(CNC(=O)c2cccc3[nH]c(C(C)C)nc23)CC1 (stereo not given) |  |  |  | 64 |  |  | 
10 | CC(=O)N1CCN(CCN2CCC(CNC(=O)c3cccc4nc(C(C)C)[nH]c34)CC2)CC1 | > 1.5 | 39800 |  |  | 3.16 | 5.01 | 
11 | COC(=O)N(C)CC(O)CN1CCC(CNC(=O)c2cccc3[nH]c(C(C)C)nc23)CC1 (stereo not given) |  |  |  | 64 |  |  | 
12 | CS(=O)(=O)N1CCN(CC(O)CN2CCC(NC(=O)c3cccc4[nH]cnc34)CC2)CC1 (stereo not given) |  | 63100 |  | 7 | 631 | 251 | 
13 | CC(C)c1nc2c(C(=O)NCC3CCN(CC(O)CN4CCN(S(C)(=O)=O)CC4)CC3)cc(Cl)cc2[nH]1 (stereo not given) |  | 1260 |  | 0 |  | 0.316 | 
14 | CC(F)(F)c1nc2c(C(=O)NCC3CCN(CC(O)CN4CCN(S(C)(=O)=O)CC4)CC3)cccc2[nH]1 (stereo not given) |  |  |  | 59 |  |  | 
15 | CC(=O)N1CCN(CCN2CCC(CNC(=O)c3cccc4[nH]c(C(C)C)nc34)CC2)CC1 |  |  |  | 76 |  |  | 
16 | CC(F)(F)c1nc2cccc(C(=O)NCC3CCN(CC(O)CN4CCN(S(C)(=O)=O)CC4)CC3)c2[nH]1 (stereo not given) |  | 7940 |  |  | 0.794 | 2 | 
17 | CS(=O)(=O)N1CCN(CC(O)CN2CCC(CNC(=O)c3cccc4nc[nH]c34)CC2)CC1 (stereo not given) |  | 50100 |  |  | 10 | 6.31 | 
18 | CCc1nc2c(C(=O)NCC3CCN(CC(O)CN4CCN(S(C)(=O)=O)CC4)CC3)cccc2[nH]1 (stereo not given) |  | 79400 |  | 22 | 1 | 0.501 | 
19 | CC(C)c1nc2c(C(=O)NCC3CCN(CC4CCN(S(C)(=O)=O)CC4)CC3)cccc2[nH]1 | 1.47 | 100000 | 5 | 63 | 1 | 0.501 | inhibition at 3 µM (hERG (KCNH2)): 8%
20 | CC(=O)N(C)CC(O)CN1CCC(CNC(=O)c2cccc3nc(C(C)C)[nH]c23)CC1 (stereo not given) | > 1.5 | 63100 |  |  | 1.58 | 3.98 | 
21 | CC(C)(C)c1nc2cccc(C(=O)NCC3CCN(CC(O)CN4CCN(S(C)(=O)=O)CC4)CC3)c2[nH]1 (stereo not given) | > 1.5 | 39800 | 0.5 |  | 3.16 | 12.6 | 
22 | CCCCCNC(=N)N/N=C/c1c[nH]c2ccc(OC)cc12 [TEGASEROD] | > 1.5 | 2510 |  |  |  |  | Activity (Rattus norvegicus): 2.43 mg/kg; Activity [10]: Toxic; Ki [11]: < 100 nM; Ki [12]: < 2 nM; Ki [13]: < 100 nM; Ki [14]: < 100 nM; Ki [15]: < 100 nM
23 | CC(C)c1nc2cccc(C(=O)NCC3CCN(CC(O)CN(C)S(C)(=O)=O)CC3)c2[nH]1 (stereo not given) | > 1.5 | 79400 | 1 |  | 0.398 | 1.26 | 
24 | CC(C)c1nc2c(C(=O)NCC3CCN(CCN4CCN(S(C)(=O)=O)CC4)CC3)cccc2[nH]1 | > 1.5 | 100000 | 4 | 64 | 0.794 | 0.794 | 
25 | CS(=O)(=O)N1CCN(CC(O)CN2CCC(CNC(=O)c3cccc4[nH]cnc34)CC2)CC1 (stereo not given) |  |  |  | 6 |  |  | 
26 | CC(C)c1nc2c(C(=O)NCC3CCN(CC(O)CN(C)S(C)(=O)=O)CC3)cccc2[nH]1 (stereo not given) |  |  |  | 83 |  |  | 
27 | CC(C)(C)c1nc2c(C(=O)NCC3CCN(CC(O)CN4CCN(S(C)(=O)=O)CC4)CC3)cccc2[nH]1 (stereo not given) |  |  |  | 94 |  |  | 
28 | CC(=O)N1CCC(CN2CCC(CNC(=O)c3cccc4[nH]c(C(C)C)nc34)CC2)CC1 | > 1.5 | 100000 | 6 | 87 | 1.58 | 1 | inhibition at 3 µM (hERG (KCNH2)): 22%
